Data published in ChEMBL document CHEMBL3414529, “Discovery and optimization of novel dual dithiocarbamates as potent anticancer agents” (Eur J Med Chem, 2015).

Columns and labels:
[1] = Antiproliferative activity against human H460 cells assessed as inhibition of cell growth after 72 hrs by MTT method; format: functional, cell-based; conditions: NCI-H460, 72 h
Method in brief: (§1)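 Tumor cells seeded in 100 µL suspension, 24 h preincubation at 37 °C, 5% CO2. Serial dilutions of compound then added for 72 h; DMSO controls at 0.5% final. Surviving cells quantified by MTT, OD read at 492/620 nm. IC50 is the concentration giving 50% growth inhibition, taken from dose-response curves of a triplicate experiment.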

HepG2 = assay: Antiproliferative activity against human HepG2 cells assessed as inhibition of cell growth after 72 hrs by MTT method; format: functional, cell-based; conditions: HepG2, 72 h; method in brief: as §1
MCF7 = assay: Antiproliferative activity against human MCF7 cells assessed as inhibition of cell growth after 72 hrs by MTT method; format: functional, cell-based; conditions: MCF7, 72 h; method in brief: as §1
MDA-MB-453 = assay: Antiproliferative activity against human MDA-MB-453 cells assessed as inhibition of cell growth after 72 hrs by MTT method; format: functional, cell-based; conditions: MDA-MB-453, 72 h; method in brief: as §1
SW480 = assay: Antiproliferative activity against human SW480 cells assessed as inhibition of cell growth after 72 hrs by MTT method; format: functional, cell-based; conditions: SW480, 72 h; method in brief: as §1
NCI-H522 = assay: Antiproliferative activity against human NCI-H522 cells assessed as inhibition of cell growth after 72 hrs by MTT method; format: functional, cell-based; conditions: NCI-H522, 72 h; method in brief: as §1
[2] = Antiproliferative activity against human PC3 cells assessed as inhibition of cell growth after 72 hrs by MTT method; format: functional, cell-based; conditions: PC-3, 72 h; method in brief: as §1
[3] = Antiproliferative activity against human H1299 cells assessed as inhibition of cell growth after 72 hrs by MTT method; format: functional, cell-based; conditions: NCI-H1299, 72 h; method in brief: as §1
A-375 = assay: Antiproliferative activity against human A375 cells assessed as inhibition of cell growth after 72 hrs by MTT method; format: functional, cell-based; conditions: A-375, 72 h; method in brief: as §1
[4] = Antiproliferative activity against human COLO205 cells assessed as inhibition of cell growth after 72 hrs by MTT method; format: functional, cell-based; conditions: COLO 205, 72 h; method in brief: as §1
[5] = Antiproliferative activity against human LO2 cells assessed as inhibition of cell growth after 72 hrs by Alamar Blue method; format: cell-based; conditions: L02, 72 h
Method in brief: (§2)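 Non-tumor cells seeded at 3.5 × 10³ cells/mL, 100 µL each, preincubated 24 h at 37 °C, 5% CO2. Serial dilutions then added for 72 h; DMSO controls at 0.5% final. Surviving cells measured by Alamar Blue, OD read at 492/620 nm. IC50 from a triplicate experiment.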

HEK293 = assay: Antiproliferative activity against human HEK293 cells assessed as inhibition of cell growth after 72 hrs by Alamar Blue method; format: cell-based; conditions: HEK293, 72 h; method in brief: as §2

SMILES | IC50 [1] | also measured
CN(C)C(=S)SCC(CSC(=S)N(C)C)C(=O)c1ccccc1F | 920 nM | –
CN(C)C(=S)SCC(CSC(=S)N(C)C)C(=O)c1csc2ccccc12 | 850 nM | –
CN(C)C(=S)SCC(CSC(=S)N(C)C)C(=O)c1c(-c2ccccc2)nn2ccccc12 | 4090 nM | –
CN(C)C(=S)SCC(CSC(=S)N(C)C)C(=O)c1cnn2ncccc12 | 4550 nM | –
O=C(c1cnc2ccccc2c1)C(CSC(=S)N1CCSCC1)CSC(=S)N1CCSCC1 | 125000 nM | –
CN(C)C(=S)SCC(CSC(=S)N(C)C)C(=O)c1c(-c2ccccc2)nn2ncccc12 | 58200 nM | –
CN(C)C(=S)SCC(CSC(=S)N(C)C)C(=O)c1cc2ccccc2oc1=O | 660 nM | –
O=C(c1cnc2ccccc2c1)C(CSC(=S)N1CCCCC1)CSC(=S)N1CCCCC1 | 4650 nM | –
Cc1nc2ccccn2c1C(=O)C(CSC(=S)N(C)C)CSC(=S)N(C)C | 151000 nM | –
CCN(CC)C(=S)SCC(CSC(=S)N(CC)CC)C(=O)c1cnc2ccccc2c1 | 5160 nM | –
CN(C)C(=S)SCC(CSC(=S)N(C)C)C(=O)c1ccc[nH]1 | 97300 nM | –
CN(C)C(=S)SCC(CSC(=S)N(C)C)C(=O)c1ccccc1 | 1930 nM | –
CN(C)C(=S)SCC(CSC(=S)N(C)C)C(=O)c1cccnc1 | 870 nM | –
COc1cccc(C(=O)C(CSC(=S)N(C)C)CSC(=S)N(C)C)c1 | 1240 nM | –
CN(C)C(=S)SCC(CSC(=S)N(C)C)C(=O)c1ccc(O)cc1 | 30000 nM | –
CN1CCN(C(=S)SCC(CSC(=S)N2CCN(C)CC2)C(=O)c2cnc3ccccc3c2)CC1 | 2510 nM | –
CN(Cc1cccnc1)C(=S)SCC(CSC(=S)N(C)Cc1cccnc1)C(=O)c1cnc2ccccc2c1 | 1000 nM | –
CN(C)C(=S)SCC(CSC(=S)N(C)C)C(=O)c1cnc2ccccc2c1 | 476 nM | IC50 (HepG2): 54 nM; IC50 (MCF7): 23 nM; IC50 (MDA-MB-453): 162 nM; IC50 (SW480): 6350 nM; IC50 (NCI-H522): 139 nM; IC50 [2]: 431 nM; IC50 [3]: 622 nM; IC50 (A-375): 439 nM; IC50 [4]: 325 nM; IC50 [5]: 13100 nM; IC50 (HEK293): 10800 nM
CN(C)C(=S)SCC(CSC(=S)N(C)C)C(=O)c1cnn2ccccc12 | 31500 nM | –
CN(C)C(=S)SCC(CSC(=S)N(C)C)C(=O)c1ccc(OCc2ccccc2)cc1 | 9770 nM | –
CC(=O)C(CSC(=S)N(C)C)CSC(=S)N(C)C | 890 nM | –
O=C(c1cnc2ccccc2c1)C(CSC(=S)N1CCCC1)CSC(=S)N1CCCC1 | 790 nM | –
CN(C)C(=S)SCC(CSC(=S)N(C)C)C(=O)c1cnc2ccccn12 | 13000 nM | –
CN(C)C(=S)SCC(CSC(=S)N(C)C)C(=O)c1ccc2c(c1)ncn2-c1ccccc1 | 2200 nM | –
CN(C)C(=S)SCC(CSC(=S)N(C)C)C(=O)c1ccc(F)cc1 | 1210 nM | –
COc1ccccc1C(=O)C(CSC(=S)N(C)C)CSC(=S)N(C)C | 810 nM | –
O=C(c1cnc2ccccc2c1)C(CSC(=S)N1CCOCC1)CSC(=S)N1CCOCC1 | 580 nM | –
CN(C)C(=S)SCC(CSC(=S)N(C)C)C(=O)c1nccs1 | 840 nM | –
